# Compound activity (PubChem)
# In the library only some 0.22% were active in any assay of this set; here they are far more common.
# GASC1 inh: inhibitors of GASC-1 (KDM4C) histone demethylase, primary screen, biochemical, single concentration HTS. Lysine-specific demethylase 4C (Homo sapiens), Q9H3R0. actives 0.15% (n = 96,000). GST-KDM4C 2-372, H3K9me3 peptide, LANCE TR-FRET. inhibition, % at 12.5 µM. AID 720574, 2013;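 active means mean replicate inhibition above about 25%, with at least 55% of replicates also reaching it, limit read from the data, passing the limit was not always enough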
# Target sequence (Q9H3R0 2-372 limits assumed): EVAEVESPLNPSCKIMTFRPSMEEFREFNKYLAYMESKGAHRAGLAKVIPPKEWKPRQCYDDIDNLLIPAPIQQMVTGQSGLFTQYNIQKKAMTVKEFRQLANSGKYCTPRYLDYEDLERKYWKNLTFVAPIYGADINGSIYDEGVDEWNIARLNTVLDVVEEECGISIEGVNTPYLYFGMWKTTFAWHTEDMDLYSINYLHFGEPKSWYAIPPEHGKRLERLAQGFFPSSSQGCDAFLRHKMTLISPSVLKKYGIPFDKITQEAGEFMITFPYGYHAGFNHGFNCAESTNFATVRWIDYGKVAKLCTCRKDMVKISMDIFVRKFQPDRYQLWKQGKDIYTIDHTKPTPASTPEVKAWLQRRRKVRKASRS
#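 System: N-terminal GST-fused human GASC-1 (KDM4C) fragment, residues 2-372; amount: enzyme final amount 10 nM; incubation: reaction 30 min RT, detection step 1 h RT; medium: HEPES buffer, pH 7.5, plus ascorbate; technique: LANCE TR-FRET, Eu antibody, ULight-streptavidin, EDTA, ex 340 nm, em 618/671 nm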
# IDH1 mut inh: inhibitors of IDH1 R132H reductase, primary screen, biochemical, plate reader, single point; diaphorase/resazurin fluorescence, 60 min; AID 624101, 2012; inhibition, % at 10 µM; actives 0.18% (n = 70,000); Isocitrate dehydrogenase [NADP] cytoplasmic (Homo sapiens), O75874; in the data active means inhibition above about 34%;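 further: 0% = DMSO and 100% = no enzyme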
# Active calls of the source: *; x = not tested or not shown.
SMILES,GASC1 inh,IDH1 mut inh
COC(=O)c1ccccc1NC(=O)CSc1nnc(-c2cc3cccc(OC)c3o2)n1C,x,-1
COc1ccc(S(=O)(=O)Nc2ccc3c(c2)[C@H]2C[C@@H](CC(=O)NCC4CC4)O[C@H](CO)[C@H]2O3)cc1,44*,74*
CCc1ccc(NC(=O)COc2ccc(NC(C)=O)cc2)cc1,x,0
Cc1ccc(NC(=O)CSc2nnc(-c3ccco3)n2C)c(Br)c1,x,-1
COc1ccccc1-c1cnc2c(c1)C(=O)N([C@H](C)CO)C[C@@H](C)[C@H](CN(C)C)O2,33*,16
COc1ccc(C#Cc2cnc3c(c2)C(=O)N([C@@H](C)CO)C[C@H](C)[C@H](CN(C)C)O3)cc1,28*,0
C[C@@H]1CN([C@H](C)CO)C(=O)c2cc(C#Cc3ccncc3)cnc2O[C@@H]1CN(C)C(=O)c1ccccc1F,4,36*
Cc1cc(C)c(NC(=O)CSc2nc3ccc(NC(=O)c4ccccc4Cl)cc3s2)c(C)c1,x,1
CO[C@H]1CN(C)C(=O)c2ccc(NS(=O)(=O)c3cccc(Cl)c3)cc2OC[C@@H](C)NC[C@H]1C,43*,72*
COc1ccc(C(=O)CC2(O)C(=O)N(Cc3ccc(C)cc3)c3ccc(Cl)cc32)cc1[N+](=O)[O-] (configuration not stated),x,-1
COC(=O)c1cnn(-c2ccccc2)c1C=Nc1ccc(C)cc1,x,1
C[C@@H]1CN([C@@H](C)CO)C(=O)c2cc(C#CCc3ccccc3)cnc2O[C@@H]1CN(C)Cc1ccc(C(=O)O)cc1,-2,1
C[C@@H]1CN([C@@H](C)CO)C(=O)c2c(c3ccccc3n2C)-c2ccccc2CO[C@@H]1CN(C)Cc1ccc(O)cc1,-1,x
CC(=O)Cc1cc(O)cc2oc(C)cc(=O)c12,x,0
O=C1c2ccc(O)cc2C(=O)c2ccc(O)cc21,x,0
COCc1cn(CC[C@H]2CC[C@@H](NC(=O)CCN3CCCCC3)[C@H](CO)O2)nn1,3,0
CO[C@H]1CN(C)C(=O)c2ccc(NC(=O)C3CCCC3)cc2OC[C@H](C)N(C(C)=O)C[C@H]1C,47*,0
O=C(NCc1ccco1)C1CC(c2ccccc2Cl)=NO1 (configuration not stated),x,0
NC(=O)CSc1nc2c(c(=O)n1Cc1ccccc1)C1(CCCC1)Cc1ccccc1-2,x,0
Cc1noc(C)c1NC(=O)N(C)C[C@@H]1Oc2cc(C#CCN(C)C)ccc2S(=O)(=O)N([C@H](C)CO)C[C@H]1C,52*,44*
CN(C)C(=O)C[C@H]1C[C@H]2c3cc(NC(=O)Nc4ccccc4F)ccc3O[C@H]2[C@H](CO)O1,2,-2
CN(C)c1ccc2c(c1)[C@@H]1C[C@@H](CC(=O)NCc3ccccn3)O[C@@H](CO)[C@@H]1O2,28*,-10
O=S(=O)(c1ccc(Cl)cc1)c1nc(-c2ccc(F)cc2)oc1NCc1cccnc1,x,-1
CCCNC(=O)C[C@H]1C[C@@H]2c3cc(N(C)C)ccc3O[C@@H]2[C@@H](CO)O1,31*,-10
Cc1cccc(NC(=O)CSc2nnc(-c3ccc(Cl)cc3)n2-c2cccc(C)c2)c1,x,0
SMILES,GASC1 inh,IDH1 mut inh
O=C(O)CSc1nc2cc(F)c(F)cc2[nH]1,x,-1
CC1(C)C(=O)N=C2c3ccccc3C(=O)C(=O)C21 (configuration not stated),x,1
CS(=O)(=O)N(CC(=O)Nc1ccc(Cl)cc1)c1cccc([N+](=O)[O-])c1,x,0
CO[C@@H]1CN(C)C(=O)c2ccc(NC(=O)Nc3c(C)noc3C)cc2OC[C@H](C)N(C)C[C@@H]1C,51*,0
COc1cc(Br)c(CN(CCc2ccc(O)cc2)C(=O)C(F)(F)F)cc1O,x,10
Cn1c(SCC(=O)NCCO)nc2ccccc2c1=O,x,3
CN(C)c1ccc2c(c1)[C@H]1C[C@H](CC(=O)NCc3ccccc3)O[C@@H](CO)[C@H]1O2,36*,-2
OCc1ccccc1O,x,0
CCC(=O)N(C)C[C@@H]1Oc2cc(C#Cc3ccccc3)ccc2S(=O)(=O)N([C@H](C)CO)C[C@@H]1C,-2,0
CO[C@@H]1CN(C)C(=O)c2ccc(NC(=O)c3ccccc3)cc2OC[C@H](C)N(C)C[C@@H]1C,19,89*
NC(=O)c1ccccc1NC(=O)COc1ccc2oc3c(c2c1)CCCC3,x,0
